Assay outcomes deposited in PubChem BioAssay by Broad Institute.
RAD52 anneal inh – RAD52 DNA annealing inhibitors, primary screen, biochemical, FRET, single point, set 2. DNA repair protein RAD52 homolog (Homo sapiens), P43351. recombinant RAD52 DNA annealing, FRET fluorescence. inhibition, % at 18.7 µM. 360,000 compounds, 0.46% hits. AID 651710, 2012;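 active = every replicate showing at least 50% inhibition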
E-selectin induc – E-selectin induction in HUVECs, primary screen, imaging, HUVEC, immunofluorescence imaging, single point. 260,000 compounds, 0.37% hits. normalized: neutral wells 0, TNF-alpha wells 100. activation, % at 7.58 µM;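 active = mean E-selectin-positive cell signal at least 10% of the positive control, reached in at least 60% of replicates, without over 20% cell loss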
Target sequence (P16581 whole entry, looked up): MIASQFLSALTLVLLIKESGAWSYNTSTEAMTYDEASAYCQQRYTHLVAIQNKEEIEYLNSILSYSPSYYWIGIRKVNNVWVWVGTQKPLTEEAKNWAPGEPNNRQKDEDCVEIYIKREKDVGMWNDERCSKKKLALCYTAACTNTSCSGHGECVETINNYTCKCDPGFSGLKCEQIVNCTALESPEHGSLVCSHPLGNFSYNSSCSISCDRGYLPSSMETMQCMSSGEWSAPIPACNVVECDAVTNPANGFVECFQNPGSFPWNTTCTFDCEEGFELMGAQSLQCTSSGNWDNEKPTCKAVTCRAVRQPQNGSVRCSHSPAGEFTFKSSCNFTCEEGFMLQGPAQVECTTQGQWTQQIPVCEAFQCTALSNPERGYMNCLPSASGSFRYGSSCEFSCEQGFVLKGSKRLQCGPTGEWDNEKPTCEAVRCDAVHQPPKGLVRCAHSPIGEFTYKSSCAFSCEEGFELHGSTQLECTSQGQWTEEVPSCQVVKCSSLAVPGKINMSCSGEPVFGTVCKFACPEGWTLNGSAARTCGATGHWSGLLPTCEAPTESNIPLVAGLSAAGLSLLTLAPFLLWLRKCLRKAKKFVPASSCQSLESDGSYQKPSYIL
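Test system: HUVEC; input: 3,000 HUVEC/well; measured by: immunofluorescence imaging; read-out: % PE-positive cells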
rRNA inh HTS – reduced GFP signal of wild-type E. coli, primary screen, bacterial rRNA inhibitor project, GFP/RFP fluorescence, OD600, single point. E. coli WT GFP vs humanized-ribosome RFP mutants, 24 h; stronger effect = lower value; DMSO median 0, no signal -100. GFP signal change (wild-type ribosome), % (concentration not given with the values). 350,000 compounds, 1.6% hits. AID 720706, 2013;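 active = significant combined selectivity score with lowered wild-type GFP, culture density cut under 30%, mutant RFP and density less affected; inactive = any of these conditions unmet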
XiGFP reactiv – activators of inactive X chromosome reactivation, primary screen, imaging, XiGFP fibroblasts, GFP high-content imaging, set 2 | AID 743238, 2013 | activation, % at 7.58 µM | XiGFP mouse fibroblasts, % GFP-positive cells imaging, 3 d; cells co-treated with 5-aza-dC sensitizer; scaled so ellipticine positive control = 100% | 360,000 compounds, 0.055% hits;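 active = mean normalized replicate activation at least 10% and every replicate at or above 10%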;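 note: 0% = median of on-plate neutral control wells and 100% = ellipticine 6 µM median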
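Assay system – SV40-immortalized XiGFP fibroblast cells, line 68-5-11 · Buffer or medium – DMEM supplemented with 5-aza-dC as sensitizing agent · Dosing – one concentration, pinned · Benchmarks – positive control ellipticine, 6 µM final · Times – 3 days compound exposure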
PglD DTNB – C. jejuni PglD acetyltransferase inhibitors, primary screen, biochemical, DTNB colorimetric, single point. UDP-N-acetylbacillosamine N-acetyltransferase PglD (Campylobacter jejuni). purified PglD enzyme, DTNB colorimetric CoA detection. inhibition, % at 12.5 µM. 360,000 compounds, 0.098% hits; in the data active = inhibition above about 16%, passing the limit was not always enough
RAD54 branch – inhibitors of human RAD54 branch migration, primary screen, biochemical, fluorescence, single point; DNA repair and recombination protein RAD54-like (Homo sapiens), Q92698; RAD54 Holliday junction branch migration, FAM/BHQ fluorescence; inhibition, % at 10.4 µM; 360,000 compounds, 0.14% hits;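 active = mean normalized replicate activity at least 40 and at least half of replicates scoring 40 or more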;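 note: 0% = median of neutral control wells and 100% = median of positive control wells; inhibitors cause a drop in the FAM fluorescence signal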
Starred values were filed as active, the others as inactive; nt = no result given; ! = not confirmed by another sample. Most compounds without a hit are left out; they make up all but 2% or so of the library.

SMILES	RAD52 anneal inh	E-selectin induc	rRNA inh HTS	XiGFP reactiv	PglD DTNB	RAD54 branch
O=c1[nH]c(=S)[nH]cc1Oc1ccc(Cl)cc1Cl	-7	nt	-25*	0	9	-9
COc1ccc2[nH]cc(CCNC(=S)NCCc3ccccc3)c2c1	-28	nt	-35*	0	5	-1
CCCOc1ccc(N2C(=O)CC(SCCc3nc4ccccc4[nH]3)C2=O)cc1 (stereo unspecified)	-2	5	-31*	0	nt	nt
COc1ccc(S(=O)(=O)N(C)C[C@H]2Oc3c(NC(=O)Nc4c(C)noc4C)cccc3C(=O)N([C@@H](C)CO)C[C@H]2C)cc1	-1	175*!	2	-1	-1	8
O=C(CN1CCN(C(c2ccccc2)c2ccccc2)CC1)N1CCN(c2ccccc2)CC1	-36	0	-38*	0	-1	3
CCCC#Cc1ccc2c(c1)O[C@H](CN(C)C(C)=O)[C@H](C)CN([C@@H](C)CO)S2(=O)=O	-5	123*	5	-1	-3	5
Cc1noc(C)c1S(=O)(=O)Nc1ccc2c(c1)C(=O)N([C@@H](C)CO)C[C@@H](C)[C@H](CN(C)C)O2	-7	36	7	-1	-1	2
O=S(=O)(c1ccccc1)N1CCCCN2[C@@H](CO)[C@@H](c3ccc(C#Cc4ccccc4)cc3)[C@@H]2C1	nt	-1	-44	1	-7	2
O=C(NC(=S)NC1CCCC1)c1ccccc1	-1	nt	-26*	0	1	-1
COc1ccc(/C=C(\NC(=O)c2ccc([N+](=O)[O-])cc2)C(=O)NCCCN2CCOCC2)cc1	-11	0	-14*	0	0	4
Cc1ccc(-n2c(O)c(C=Nc3ccccc3-c3n[nH]c(=S)[nH]c3=O)c3ccccc3c2=O)c(C)c1	-10	nt	-44	1	nt	nt
Cc1ccc(C(=O)OCC(=O)Nc2cccc(S(=O)(=O)NC3=NCCCCC3)c2)c(C)c1	-5	0	-22*	0	9	-2
C[C@@H]1CN([C@@H](C)CO)C(=O)c2cc(NC(=O)Nc3ccc4c(c3)OCO4)ccc2O[C@@H](C)CCCCO[C@H]1CN(C)Cc1ccccc1	14	0	2	0	0	5
COc1ccccc1-[n+]1c(C)cc(/C=C2\Sc3ccccc3N2C)cc1C	-216	-4	-17	101*	-14	-411
C[C@H]1CN([C@@H](C)CO)C(=O)c2cc(NC(=O)Cc3ccccc3)ccc2O[C@H]1CN(C)C(=O)Nc1ccc(C(F)(F)F)cc1	-9	-7	-7	0	1	0
CC(=O)N1c2ccc(S(=O)(=O)N3CCC(C(=O)NCc4ccc(C)cc4)CC3)cc2CC1C (stereo unspecified)	-3	nt	8	0	2	12
O=[N+]([O-])c1ccc(C(O)C(CO)NC(=S)Nc2ccccc2)cc1 (stereo unspecified)	-7	nt	-44*	0	nt	nt
CC(C)N(CCC#N)C(=O)Nc1ccc2c(c1)CCO2	-18	74*	17	0	nt	nt
CC(C(=O)NCCN1C(=O)S/C(=C\c2cccnc2)C1=O)N1C(=O)c2ccccc2C1=O (stereo unspecified)	-18	nt	9	0	nt	nt
Cc1cccc(NC(=O)CC23CC4CC(C2)CC(n2nnc(C)n2)(C4)C3)c1	-22	nt	-23*	0	1	1
Cc1ccc(S(=O)(=O)N(C)C[C@@H]2Oc3ccc(NC(=O)CCCN(C)C)cc3C(=O)N([C@H](C)CO)C[C@@H]2C)cc1	8	-10	3	0	-1	13
O=C(OCc1ccccn1)c1ccc(COc2ccc3ccccc3c2)o1	-34	nt	-26*	0	5	-5
CN(CC(=O)Nc1ccc(Cl)c(Cl)c1)C1CCCCC1	-3	75*	-19	0	8	-3
CCn1c(-c2sc(-c3ccccc3)nc2C)n[nH]c1=S	-18	nt	-30*	0	nt	nt
CC(/C=C/c1ccc(O)cc1)=NNc1ccccc1	-19	0	-21*	0	-9	-2
SMILES	RAD52 anneal inh	E-selectin induc	rRNA inh HTS	XiGFP reactiv	PglD DTNB	RAD54 branch
CO[C@@H]1CN(C)C(=O)c2ccc(NC(=O)C3CC3)cc2OC[C@@H](C)N(Cc2cccc(F)c2)C[C@@H]1C	nt	0	-7	0	1	-7
Cc1cc(C(=O)Nc2cccc3c2O[C@H](CN(C)S(=O)(=O)c2ccc(Cl)cc2)[C@H](C)CN([C@H](C)CO)C3=O)n(C)n1	5	0	-22*	0	-4	-2
COc1ccc(S(=O)(=O)Nc2ccc3c(c2)C(=O)N([C@H](C)CO)C[C@H](C)[C@@H](CN(C)C(=O)Nc2ccc4c(c2)OCO4)OCCCC[C@H](C)O3)cc1	-15	0	-5	0	3	-5
C[C@@H]1CN([C@H](C)CO)S(=O)(=O)c2ccc(-c3cccnc3)cc2O[C@H]1CN(C)C(=O)NC1CCCC1	5	-2	-4	0	0	-1
O=C(COC(=O)Cc1ccc(Cl)cc1Cl)NCCC1=CCCCC1	-8	0	3	0	nt	nt
CC1(C(=O)NNC(=O)C2CCCCC2)CC1(Cl)Cl (stereo unspecified)	-18	0	-27*	0	1	-4
COc1ccc(NC(=O)N(C)C[C@H]2OCc3cnnn3CCCC(=O)N([C@@H](C)CO)C[C@@H]2C)c(OC)c1	-3	0	1	0	2	4
Cc1ccc(NCC(=O)N/N=C/c2cccc(Br)c2)cc1	-11	0	-23*	0	-4	7
Cc1ccc(Cc2c(-c3ccc(C#N)cc3)nc3ccc(C)cn23)cc1	-66	-2	-12	0	nt	nt
COC(=O)c1cc2c(c3c4cc(OC)ccc4n(S(=O)(=O)c4ccc(F)cc4)c13)C(=O)N(Cc1ccccc1)C2	-43	0	11	0	nt	nt
S=C(Nc1ccccc1)Nc1ccc2cn[nH]c2c1	-8	3	-3	0	nt	nt
S=c1[nH]nc(-c2ccco2)n1/N=C/C(Cl)=C/c1ccccc1	-24	0	-36*	0	6	0
Cc1ccc(Cl)cc1N1CCN(S(=O)(=O)N2CCCCC2)CC1	-5	nt	-28	0	nt	nt
COc1cccc(Nc2nc(N)c([N+](=O)[O-])c(NCc3ccccc3)n2)c1	-10	nt	-34*	0	0	-4
CCCN(C)C[C@@H]1Oc2cc(C#Cc3ccccc3)ccc2S(=O)(=O)N([C@@H](C)CO)C[C@@H]1C	18	1	1	0	3	3
COc1cc2c(cc1OC)C(c1ccc3c(c1)Cc1ccccc1-3)OC(=O)C2 (stereo unspecified)	-39	2	-23*	0	-2	1
COc1ccc(S(=O)(=O)N(C)C[C@@H]2OCCCC[C@@H](C)Oc3ccc(NS(=O)(=O)c4cn(C)cn4)cc3C(=O)N([C@H](C)CO)C[C@@H]2C)cc1	1	nt	2	0	3	-1
CCOc1ccc(OCCC(=O)OCC(=O)c2c(N)n(CC(C)C)c(=O)n(C)c2=O)cc1	-14	0	-17*	0	-2	12
